From ChEMBL document CHEMBL1127811, “Inhibitors of cholesterol biosynthesis. 2. Hypocholesterolemic and antioxidant activities of benzopyran and tetrahydronaphthalene analogues of the tocotrienols” (J Med Chem, 1994)

Legend:
[1] = species on record: Gallus gallus; assay: (§1) Hypocholesterolemic activity in 6-week old male mormocholesterolemic chickens using experiment 3; format: functional
Outline: (§2)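 Six-week-old male chickens fed corn-soybean control diet with test compound at 50 ppm. Birds fasted 36 h, then refed 48 h before sacrifice. Serum total, LDL and HDL cholesterol and triglycerides measured (mg/100 mL), HDL/total ratio computed. Means ± SD, n = 6–12 per group, also as % of control. Significance p < 0.01 within each study.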

[2] = species on record: Gallus gallus; assay: as §1; format: functional; remark: listed apart in the source
Outline: (§3)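 Male chickens, 6 weeks old. Test compound mixed at 50 ppm into a corn-soybean control diet; controls get the diet alone. After the feeding period, birds are fasted 36 h and refed 48 h before sacrifice. Serum total, LDL and HDL cholesterol (mg/100 mL) and triglycerides measured; expressed as mean ± SD and percent of control, n = 6–12 per group.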

[3] = tested on: HepG2; assay: In vitro inhibition of cholesterol biosynthesis in Hep G2 cells; format: functional, Homo sapiens; set-up: concentration or dose not given beside the values
Outline: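 HepG2 human hepatoma cells incubated 4 h with compound at 10 μM, DMSO vehicle controls. Mean % inhibition vs controls, SD ≤ ±10%, n ≥ 8.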

[4] = species on record: Gallus gallus; assay: Ratio of HDL/total cholesterol value; format: functional; outline: as §2
[5] = species on record: Gallus gallus; assay: (§4) Hypocholesterolemic activity in 6-week old male mormocholesterolemic chickens using experiment 4; format: functional; outline: as §3
[6] = species on record: Gallus gallus; assay: as §4; format: functional; outline: as §2; remark: listed apart in the source
[7] = LDL oxidation assay as spectrophotometric determination of TBARS; format: functional
Outline: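 LDL (0.5 mg/mL protein stock) in saline/20 mM HEPES with drug in ethanol, oxidised by CuSO4 (4 × 10⁻⁴ M stock), 37 °C, 5 h, in duplicate. Stopped with EDTA; TCA/TBA added, boiled 30 min, A535 read. Malonaldehyde equivalents from tetramethoxypropane standard curve. IC50 = concentration inhibiting 50% TBARS vs ethanol controls.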

[8] = molecular target: T1, 3-hydroxy-3-methylglutaryl-coenzyme A reductase (Homo sapiens) (UniProt P04035); assay: In vitro suppression of HMG-CoA reductase (HMGR) in Hep G2 cells; format: cell-based; set-up: concentration or dose not given beside the values; conditions: HepG2, concentration not given here
T1 sequence (whole entry): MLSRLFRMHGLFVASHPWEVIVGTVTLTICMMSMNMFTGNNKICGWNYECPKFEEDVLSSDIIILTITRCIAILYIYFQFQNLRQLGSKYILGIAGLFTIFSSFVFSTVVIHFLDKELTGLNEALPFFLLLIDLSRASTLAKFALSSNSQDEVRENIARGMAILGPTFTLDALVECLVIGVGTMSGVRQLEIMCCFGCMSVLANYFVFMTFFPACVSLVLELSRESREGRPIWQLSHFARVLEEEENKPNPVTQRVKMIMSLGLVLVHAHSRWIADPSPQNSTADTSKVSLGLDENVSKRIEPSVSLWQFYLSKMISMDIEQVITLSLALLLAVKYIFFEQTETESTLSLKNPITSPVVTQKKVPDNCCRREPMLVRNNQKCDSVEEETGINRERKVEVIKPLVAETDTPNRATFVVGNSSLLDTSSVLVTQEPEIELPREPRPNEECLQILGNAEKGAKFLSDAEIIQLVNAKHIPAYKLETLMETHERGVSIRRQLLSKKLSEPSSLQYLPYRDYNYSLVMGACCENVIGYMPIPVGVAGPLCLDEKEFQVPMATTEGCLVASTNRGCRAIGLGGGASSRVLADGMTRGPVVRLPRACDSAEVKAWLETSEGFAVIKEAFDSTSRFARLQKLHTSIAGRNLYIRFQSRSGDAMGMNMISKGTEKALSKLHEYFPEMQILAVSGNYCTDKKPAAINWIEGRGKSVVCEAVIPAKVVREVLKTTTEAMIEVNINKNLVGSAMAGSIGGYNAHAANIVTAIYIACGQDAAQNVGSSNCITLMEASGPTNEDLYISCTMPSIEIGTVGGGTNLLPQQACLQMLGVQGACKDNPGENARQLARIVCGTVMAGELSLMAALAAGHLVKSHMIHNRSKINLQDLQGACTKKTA
Outline: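 HepG2 cells treated 4 h with compound at 10 μM, DMSO vehicle controls. HMG-CoA reductase activity assayed in microsomal fraction isolated at end of incubation. Mean % suppression vs controls, SD ≤ ±10%, n ≥ 8.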

[9] = species on record: Gallus gallus; assay: (§5) Hypocholesterolemic activity in 6-week old male mormocholesterolemic chickens using experiment 1; format: functional; outline: as §3
[10] = Compound oxidation potential using cyclic voltametry; format: ADME
[11] = species on record: Gallus gallus; assay: as §5; format: functional; outline: as §2; remark: listed apart in the source
[12] = species on record: Gallus gallus; assay: Hypocholesterolemic activity in 6-week old male mormocholesterolemic chickens using experiment 2; format: functional; outline: as §2

Row | Compound | Inhibition [3] [%] | Ratio [4] | IC50 [7] [µM] | Potential [10] | other results
1 | CC(C)=CCC/C(C)=C/CC/C(C)=C/CCC1(C)CCc2cc(O)cc(Br)c2O1 (stereo not drawn) | 62 | 0.67 | – | – | HDL cholesterol [1]: 93 mg 100ml-1; Total cholesterol [1]: 139 mg 100ml-1; Triglycerides [1]: 87 mg 100ml-1; LDL cholesterol [2]: 45 mg 100ml-1
2 | CC(=O)Oc1cc2c(c(C)c1C)OC(CC/C=C(\C)CC/C=C(\C)CCC=C(C)C)CC2 (stereo not drawn) | – | 0.63 | – | – | LDL cholesterol [5]: 44 mg 100ml-1; HDL cholesterol [6]: 87 mg 100ml-1; Total cholesterol [6]: 139 mg 100ml-1; Triglycerides [6]: 67 mg 100ml-1
3 | CC(C)=CCC/C(C)=C\CCC1(C)CCc2cc(O)ccc2O1 (stereo not drawn) | 55 | 0.66 | 2 | – | LDL cholesterol [5]: 39 mg 100ml-1; inhibition [8]: 39%; HDL cholesterol [6]: 94 mg 100ml-1; Total cholesterol [6]: 142 mg 100ml-1; Triglycerides [6]: 67 mg 100ml-1
4 | CC(C)=CCC/C(C)=C/CC/C(C)=C/CCC1(C)CCc2cc(O)cc(C#N)c2O1 (stereo not drawn) | 63 | 0.62 | – | – | HDL cholesterol [1]: 94 mg 100ml-1; Total cholesterol [1]: 151 mg 100ml-1; Triglycerides [1]: 83 mg 100ml-1; LDL cholesterol [2]: 54 mg 100ml-1
5 | CC(C)=CCC/C(C)=C/CC/C(C)=C/CCC1(C)CC(=O)c2cc(O)c(C)c(C)c2O1 (stereo not drawn) | 93 | 0.81 | 2 | 1.2 | LDL cholesterol [9]: 36 mg 100ml-1; inhibition [8]: 16%; HDL cholesterol [11]: 108 mg 100ml-1; Total cholesterol [11]: 133 mg 100ml-1; Triglycerides [11]: 64 mg 100ml-1
6 | C/C(=C\CCC1(C)CCc2cc(O)c(F)cc2O1)CO (stereo not drawn) | 15 | – | > 10 | – | –
7 | CC(C)=CCC/C(C)=C/CC/C(C)=C/CCC1(C)CCc2cc(O)c(C(C)(C)C)cc2O1 (stereo not drawn) | 38 | – | 10 | – | –
8 | CC(C)=CCC/C(C)=C/CC/C(C)=C/CCC1(C)CCc2ccc(O)cc2O1 (stereo not drawn) | 58 | – | > 10 | 1.44 | –
9 | CCCCC/C=C\C/C=C\CCCCCCCC1(C)CCc2cc(O)c(C)c(C)c2O1 (stereo not drawn) | 18 | – | – | – | –
10 | CC(C)=CCC/C(C)=C/CC/C(C)=C/CCC1(C)CCc2cc(O)ccc2O1 (stereo not drawn) | 62 | 0.61 | 0.6 | 1.05 | inhibition [8]: 53%; Triglycerides [12]: 80 mg 100ml-1
11 | CC(C)=CCC/C(C)=C/CC/C(C)=C/CCC1(C)CCc2cc(C)c(C)cc2O1 (stereo not drawn) | 33 | – | – | – | –
12 | CC(C)=CCC/C(C)=C/CC/C(C)=C/CCC1(C)CCc2c(cc(C)c(O)c2C)O1 (stereo not drawn) | 42 | – | > 10 | 1.06 | inhibition [8]: 40%
13 | CC(C)=CCC/C(C)=C/CC/C(C)=C/CCC1CCc2cc(O)ccc2C1 (stereo not drawn) | 40 | 0.62 | – | – | HDL cholesterol [1]: 94 mg 100ml-1; Total cholesterol [1]: 152 mg 100ml-1; Triglycerides [1]: 76 mg 100ml-1; LDL cholesterol [2]: 57 mg 100ml-1
14 | CC(C)=CCC/C(C)=C/CC/C=C/CCC1(C)CCc2cc(O)c(C)c(C)c2O1 (stereo not drawn) | 68 | – | – | – | –
15 | CC(C)=CCC/C(C)=C/CC/C(C)=C/CC/C(C)=C/CCC1(C)CCc2cc(O)c(C)c(C)c2O1 (stereo not drawn) | 0 | – | – | – | –
16 | CC(C)=CCC/C(C)=C/CC/C(C)=C/CCC1Oc2c(cc(O)c(C)c2C)C(=O)/C1=N\O (stereo not drawn) | 84 | – | – | – | –
17 | CC(C)=CCC/C(C)=C/CC/C(C)=C/CCC1(C)CCc2c(O)cccc2O1 (stereo not drawn) | 62 | – | – | 1.27 | –
18 | CCCCCCCCCCCCCC1(C)CCc2cc(O)c(C)c(C)c2O1 (stereo not drawn) | 16 | – | – | – | –
19 | CC(C)=CCC/C(C)=C/CC/C(C)=C/CCC1(C)CCc2cc(O)c3ccccc3c2O1 (stereo not drawn) | 57 | 0.61 | – | 0.8 | HDL cholesterol [1]: 97 mg 100ml-1; Total cholesterol [1]: 160 mg 100ml-1; Triglycerides [1]: 81 mg 100ml-1; inhibition [8]: 57%; LDL cholesterol [2]: 61 mg 100ml-1
